Screening data deposited in PubChem BioAssay by several laboratories.
The list is not random: actives were taken first. Their share in the collection is about 3.9%.
APP 5'UTR act: activates APP 5'UTR luciferase reporter. SH-SY5Y APP 5'UTR luciferase reporter, luminescence; zero percent = DMSO vehicle wells. AID 1276. hit rate 1% among 190,000. activation, % at 2 µM;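 active means activation above a set limit, based on mean plus 3 SD of controls, cut at about 140% in these data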
Pf gamet viab: P. falciparum stage V gametocyte viability inhibition. P. falciparum stage V gametocytes, ATP luminescence, 24 h. inhibition, % at 10.9 µM. AID 743093. hit rate 0.065% among 150,000;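 active means inhibition above the mean plus 3 SD of compounds within the control limits, set per campaign, cut at about 38% in these data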
STAT3 act: increases IL-6 driven STAT3 reporter signal. activation (% of control), % at 5.6 µM. hit rate 0.91% among 190,000. U3A cells, IL-6 STAT3-luciferase reporter, luminescence; 100% = signal with IL-6 EC80 alone. AID 871;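 active means activation above the screen-wide mean of compound activation plus 3 SD, cut at about 130% in these data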
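Test system: Human STAT1-deficient U3A cells with stable STAT3-luciferase reporter | Also added: Interleukin-6, 33 ng/mL | Timing: Compound pre-incubation 1 h before IL-6, then 6 h stimulation at 37 °C | Technique: Luciferase reporter luminescence | Read-out: Percent of IL-6-only median luminescence | Benchmarks: IL-6-only wells as 100% reference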
NF-kB expr up: raises NF-kB expression in human neuronal cells | NF-kB reporter expression; hits give high values | fold change at 12.5 µM | AID 1239 | hit rate 1.6% among 190,000; in the data active means fold change above about 3.3
STAT1 inh: inhibitors of IFN-gamma induced STAT1 signaling | NIH 3T3 STAT1-luciferase reporter, luminescence | inhibition, % at 5.5 µM | hit rate 0.35% among 200,000;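 active means inhibition above a set limit, the mean inhibition across all tested compounds plus 3 SD, cut at about 34% in these data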
STAT1 act: increases IFN-gamma driven STAT1 reporter signal. NIH 3T3 STAT1-luciferase reporter, luminescence; 100% = IFN-gamma alone, no compound. activation (% of control), % at 5.5 µM. hit rate 2.6% among 200,000;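 active means activation above the screen-wide mean activation plus 3 SD, cut at about 130% in these data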
Hits are given with their value; . = inactive; / = no result shown.

SMILES	APP 5'UTR act	Pf gamet viab	STAT3 act	NF-kB expr up	STAT1 inh	STAT1 act
CCOC(=O)c1ccc(NCc2cccnc2)cc1	/	.	/	/	/	/
COc1c(Cl)cc(Cl)cc1CNCCO	.	.	.	.	.	.
O=c1c(-c2nn[nH]n2)coc2ccc(Cl)cc12	.	.	.	.	.	.
O=C(O)c1ccc(-c2nc(-c3ccccc3Cl)cs2)cc1	.	.	.	.	.	134.3
Cc1cccc(-c2noc(-c3cc4ccccc4oc3=O)n2)c1	.	/	.	3.62	.	.
COc1ccc2oc(=O)c(C(=O)Nc3cccc(C)c3)cc2c1	.	.	.	.	.	138.5
Cc1nn(Cc2ccccc2)c(C)c1/C=N/NC(=O)c1ccccc1O	/	.	/	/	/	/
Cc1ccc(-c2nc3ccccc3c(C(=O)NCc3cccs3)c2C)cc1	.	.	143.1	.	.	.
CCn1ccnc1CN1CCN(CCC(C)C)C(CCO)C1 (stereo not given)	.	.	.	.	.	.
Brc1cccc(Nc2nc(-c3cccnc3)cs2)c1	/	.	/	/	/	/
COc1ccc(-c2csc(-c3cccnc3)n2)cc1C	.	.	.	.	.	149.5
COc1cccc(NC(=O)c2cccc(C(=O)Nc3cccc(OC)c3)c2)c1	/	.	/	/	/	/
Cc1cccc(-c2noc(CSc3ccccc3)n2)c1	.	/	.	.	.	145.0
COc1ccc(-c2coc3cc(OC)cc(OC)c3c2=O)cc1	.	/	/	.	.	.
c1ccc(Cc2nnc(-c3ccccc3)o2)cc1	.	.	.	.	.	130.2
CSc1nc2ccc3nc(NC(=O)c4ccccc4)sc3c2s1	.	/	.	.	.	139.2
Cn1/c(=N/NC(=O)c2ccccc2F)sc2ccccc21	.	.	.	.	.	149
CCOCCc1nnc(NC(=O)Cc2c(F)cccc2Cl)s1	.	.	.	.	.	.
CCn1cc(C(=O)N2CCN(c3ccc(C(C)=O)cc3)CC2)c2cc(OC)c(OC)cc2c1=O	.	.	.	.	.	.
CCc1ccc(/C=N/NC(=O)c2cc(-c3ccccc3OC)nc3ccccc23)s1	/	/	.	.	.	.
O=C1C2C3C=CC(C3)C2C(=O)N1c1ccc(-c2nc(-c3ccccc3)nc3ccccc23)cc1 (stereo not given)	/	.	/	/	/	/
CCOc1ccc2cc(C3CC(c4ccco4)=NN3S(C)(=O)=O)c(Cl)nc2c1 (stereo not given)	/	.	/	/	/	/
COc1ccc(-c2nc3ccccn3c2C=O)cc1	.	.	.	.	.	143.4
CC(C)CCOc1ccc(C2(C)NC(=O)NC2=O)cc1 (stereo not given)	/	.	/	/	/	/
CCC(=O)c1ccc(/C=C/c2nc3ccccc3n2C)o1	.	/	.	4.82	.	.
SMILES	APP 5'UTR act	Pf gamet viab	STAT3 act	NF-kB expr up	STAT1 inh	STAT1 act
COc1ccc(N2C(=O)c3ccccc3NC23CCCCC3)cc1	.	.	.	.	.	134.7
COc1ccc(C2(O)CCN(CC(=O)Nc3nc(-c4ccccc4)cs3)CC2)cc1	.	.	.	.	.	.
Cc1ccc(C2=NNC3(CCOC(C)(C)C3)S2)cc1 (stereo not given)	178	.	.	.	.	.
Cc1ccc(C(C)c2c(C)c([N+](=O)[O-])cc(C)c2[N+](=O)[O-])cn1 (stereo not given)	/	.	/	/	/	/
Cn1c(=N)n(CC(=O)c2ccc(Br)s2)c2ccccc21	197.3	.	166.6	.	.	146.2
Cc1ccc(N2C(=O)C(NC(=O)c3ccccc3)(C(F)(F)F)C3=C2CC(C)(C)CC3=O)cc1 (stereo not given)	.	.	.	13.8	.	.
O=C(CCc1ccccc1)c1ccc2c(c1)OCCCO2	.	.	.	.	.	.
CCOC(=O)C1CCN(Cc2ccc(O)c3ncccc23)CC1	.	/	.	10	.	.
O=C(CN1C(=O)c2ccccc2S1(=O)=O)c1ccccc1	.	.	.	.	61.7	.
O=c1cc(-c2ccccc2)oc2ccc(O)cc12	/	.	/	/	/	/
O=C(Oc1ccc2ccc(O)cc2c1)c1ccccc1Cl	/	.	/	/	/	/
O=C(Nc1nccs1)c1cn(-c2ccccc2)nc1-c1ccncc1	.	69	.	.	.	.
COc1ccc(C(CC(=O)Nc2nccs2)n2cccc2)cc1 (stereo not given)	193.9	/	.	4.46	.	156.0
O=C(/C=C/c1ccccc1[N+](=O)[O-])Nc1ccccc1	172	/	.	8.3	.	.
CC1CCN(C(=O)C2CC(c3ccc(F)cc3)=NO2)CC1 (stereo not given)	.	/	.	.	.	129
CCc1nnc(SCC(=O)Nc2ccccc2Cl)nc1CC	.	.	.	.	.	.
O=C(CC(C(=O)O)c1c[nH]c2ccccc12)c1ccccc1 (stereo not given)	.	.	135.6	.	.	.
Cc1ccccc1C(=O)O/N=C(\N)c1ccncc1	.	/	.	.	.	133.1
COC(=O)c1c(NC(=O)Cn2cnc([N+](=O)[O-])n2)sc2c1CCC(C)C2 (stereo not given)	.	.	.	.	.	.
COC(=O)C1=C(C)NC(C)=C(C(=O)OC)C1c1ccc(N(C)C)cc1	.	.	.	3.72	.	.
O=C(Nc1ccc(S(=O)(=O)N2CCOCC2)cc1)c1ccc(Cl)c([N+](=O)[O-])c1	/	.	/	/	/	/
COc1ccc(C(=O)NNC(=S)Nc2ccccc2)cc1	141.4	.	.	6.53	.	129.6
Cc1ccccc1Nc1ncnc2c1cnn2-c1ccccc1	.	/	.	.	.	129.6
Cc1ccc2nc(SCC(=O)NCc3ccco3)c(C#N)cc2c1	137.3	.	.	.	.	.
O=c1[nH]c(CN2CCc3ccccc3C2)nc2ccccc12	.	/	.	.	.	.
SMILES	APP 5'UTR act	Pf gamet viab	STAT3 act	NF-kB expr up	STAT1 inh	STAT1 act
Cc1ccc2nc(-c3ccc(SCC(=O)Nc4ccc5c(c4)OCCO5)nc3)[nH]c2c1	.	/	.	.	.	.
O=S(=O)(c1ccccc1)n1cc(-c2ccccn2)c(N2CCOCC2)n1	213.4	.	.	.	.	.
c1ccc(OCCOc2ncnc3ccccc23)cc1	.	.	.	.	.	133.1
O=C(O)CCCN1C(=O)/C(=C\c2ccco2)SC1=S	.	.	.	.	.	.
O=C1C=C(c2ccc3c(c2)OCO3)C[C@@H](c2ccc(Cl)cc2)C1	/	.	/	/	/	/
COc1ccc(Oc2cnn(-c3ccccc3)c(=O)c2Br)cc1	.	.	.	.	.	.
Cc1nc(N)sc1C(=O)N/N=C/c1ccc([N+](=O)[O-])cc1	/	.	/	/	/	/
CCOC(=O)c1[nH]cnc1C(=O)NC1CCN(C(=O)OC(C)(C)C)CC1	/	.	/	/	/	/
CCN1CCN(C(=O)N2CCOCC2)CC1	.	.	.	.	.	.
Cc1oncc1-c1csc(-c2ccccc2)n1	.	.	.	.	.	137.1
N#Cc1cc2c(nc1SCC(=O)Nc1nccs1)CCCCC2	194.6	/	.	.	.	.
C=CCN1C(=O)N(c2ccccc2)C(=O)C1CC(=O)Nc1ccc(OC)cc1 (stereo not given)	/	.	/	/	/	/
Cc1ccc(N2Cc3ccccc3C2=S)cc1	201	.	.	6.8	.	136
CCN(CC)c1ccc(/C=C2\C(=O)N(c3ccc([N+](=O)[O-])cc3)N=C2N2CCOCC2)cc1	.	/	.	/	.	.
C=CCOC(=O)/C(=C\c1cccc2ccccc12)NC(=O)c1ccccc1	.	/	.	.	.	136
